What follows are compounds tested on SCC-12F cells, EGF-induced EGFR degradation, Western blot (assay: EGFR lysosomal turnover delay in cells – SCC-12F cells, Western blot, mechanism study for Ras-related GTPase inhibitor project (AID 602146)). Conditions: at 100 µM; stronger effect = higher value.
Procedure, shortened: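 Buffer or medium: serum-free DMEM; technique: EGFR Western blot; controls: DMSO-treated cells as degradation reference; times: 2 h compound pretreatment, then EGF exposure up to 2 h; probe or stimulus: EGF, 20 nM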

Q: For `COc1cccc(C(=O)NC(=S)Nc2sc3c(c2C(=O)O)CC(C)(C)OC3)c1`, which EGFR remaining fraction at 120 min is on record?
A: 1.24

Q: With `CC1(C)Cc2c(sc(NC(=S)NC(=O)c3ccc(Br)cc3)c2C(=O)O)CO1` as the compound, how does the EGFR remaining fraction at 120 min read?
A: 0.643

Q: How did the EGFR remaining fraction at 120 min turn out when `CC1(C)Cc2c(sc(NC(=S)NC(=O)c3ccc(F)cc3)c2C(=O)O)CO1` was run?
A: 0.241

Same assay, conditions: measured here: 60 min time point; at 100 µM; stronger effect = higher value

Q: For `COc1cccc(C(=O)NC(=S)Nc2sc3c(c2C(=O)O)CC(C)(C)OC3)c1`, which EGFR remaining fraction at 60 min is on record?
A: 0.651

Q: With `CC1(C)Cc2c(sc(NC(=S)NC(=O)c3ccc(Br)cc3)c2C(=O)O)CO1` as the compound, how does the EGFR remaining fraction at 60 min read?
A: 0.696

Q: `CC1(C)Cc2c(sc(NC(=S)NC(=O)c3ccc(F)cc3)c2C(=O)O)CO1` was tested. Which EGFR remaining fraction at 60 min did it give?
A: 0.561
